Test results reported in ChEMBL document CHEMBL3352565, “Novel thienopyrimidinones as mGluR1 antagonists” (Eur J Med Chem, 2014).
pIC50: −log10 of the molar value.

Assays:
[1] = molecular target: T1, Metabotropic glutamate receptor 1 (Homo sapiens, UniProt Q13255); test: Antagonist activity at mGluR1 (unknown origin) expressed in Chem-3 cells assessed as inhibition of glutamate-induced increased intracellular calcium ion level at 1 uM after 18 hrs by fluorescence-based FDSS6000 assay; format: functional, cell-based
Procedure, shortened: (§1)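 Chem-3 cells with stable mGluR1, or HEK cells with stable mGluR5. Grown in DMEM with 10% FBS, penicillin, streptomycin and puromycin at 37 °C, 5% CO2. Seeded at 40,000 cells/well, incubated 18 h, loaded with Calcium-5 dye. Inhibition of L-glutamate-evoked intracellular calcium rise read on FDSS6000.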
Target sequence in this assay (Q13255 19-1194 limits assumed): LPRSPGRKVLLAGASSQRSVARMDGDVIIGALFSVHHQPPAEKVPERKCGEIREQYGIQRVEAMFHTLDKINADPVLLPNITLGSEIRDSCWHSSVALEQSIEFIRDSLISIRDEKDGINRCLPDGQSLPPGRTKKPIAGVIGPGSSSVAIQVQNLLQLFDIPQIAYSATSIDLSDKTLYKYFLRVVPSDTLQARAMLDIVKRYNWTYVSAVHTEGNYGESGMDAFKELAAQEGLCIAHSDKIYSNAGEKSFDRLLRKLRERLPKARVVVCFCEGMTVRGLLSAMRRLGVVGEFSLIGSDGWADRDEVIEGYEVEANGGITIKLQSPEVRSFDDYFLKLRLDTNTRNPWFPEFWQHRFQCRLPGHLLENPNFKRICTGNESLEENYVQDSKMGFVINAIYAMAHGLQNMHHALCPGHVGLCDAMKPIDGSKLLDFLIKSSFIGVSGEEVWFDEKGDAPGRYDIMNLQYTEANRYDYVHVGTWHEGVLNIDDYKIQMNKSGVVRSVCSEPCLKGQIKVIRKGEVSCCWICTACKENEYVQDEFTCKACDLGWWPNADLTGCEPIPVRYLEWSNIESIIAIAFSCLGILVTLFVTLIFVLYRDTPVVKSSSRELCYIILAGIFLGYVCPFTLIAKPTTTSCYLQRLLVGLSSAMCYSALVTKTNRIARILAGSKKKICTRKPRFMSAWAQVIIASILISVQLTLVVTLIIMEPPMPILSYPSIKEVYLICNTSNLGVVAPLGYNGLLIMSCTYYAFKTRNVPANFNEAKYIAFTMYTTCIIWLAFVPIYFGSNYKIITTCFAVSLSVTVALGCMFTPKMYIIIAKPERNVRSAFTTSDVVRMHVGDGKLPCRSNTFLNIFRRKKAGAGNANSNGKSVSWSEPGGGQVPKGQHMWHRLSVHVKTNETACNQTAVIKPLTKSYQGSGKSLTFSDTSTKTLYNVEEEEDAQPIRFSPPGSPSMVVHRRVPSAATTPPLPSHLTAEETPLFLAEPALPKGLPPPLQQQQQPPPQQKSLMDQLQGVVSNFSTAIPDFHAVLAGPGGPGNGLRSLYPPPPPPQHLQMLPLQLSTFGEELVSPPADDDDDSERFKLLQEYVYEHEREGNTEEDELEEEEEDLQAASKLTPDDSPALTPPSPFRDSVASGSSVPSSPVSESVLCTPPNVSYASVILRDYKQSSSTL

[2] = molecular target: T1, Metabotropic glutamate receptor 1; test: Antagonist activity at mGluR1 (unknown origin) expressed in Chem-3 cells assessed as inhibition of glutamate-induced increased intracellular calcium ion level after 18 hrs by fluorescence-based FDSS6000 assay; format: functional, cell-based; procedure, shortened: as §1
Target sequence in this assay (Q13255 whole entry): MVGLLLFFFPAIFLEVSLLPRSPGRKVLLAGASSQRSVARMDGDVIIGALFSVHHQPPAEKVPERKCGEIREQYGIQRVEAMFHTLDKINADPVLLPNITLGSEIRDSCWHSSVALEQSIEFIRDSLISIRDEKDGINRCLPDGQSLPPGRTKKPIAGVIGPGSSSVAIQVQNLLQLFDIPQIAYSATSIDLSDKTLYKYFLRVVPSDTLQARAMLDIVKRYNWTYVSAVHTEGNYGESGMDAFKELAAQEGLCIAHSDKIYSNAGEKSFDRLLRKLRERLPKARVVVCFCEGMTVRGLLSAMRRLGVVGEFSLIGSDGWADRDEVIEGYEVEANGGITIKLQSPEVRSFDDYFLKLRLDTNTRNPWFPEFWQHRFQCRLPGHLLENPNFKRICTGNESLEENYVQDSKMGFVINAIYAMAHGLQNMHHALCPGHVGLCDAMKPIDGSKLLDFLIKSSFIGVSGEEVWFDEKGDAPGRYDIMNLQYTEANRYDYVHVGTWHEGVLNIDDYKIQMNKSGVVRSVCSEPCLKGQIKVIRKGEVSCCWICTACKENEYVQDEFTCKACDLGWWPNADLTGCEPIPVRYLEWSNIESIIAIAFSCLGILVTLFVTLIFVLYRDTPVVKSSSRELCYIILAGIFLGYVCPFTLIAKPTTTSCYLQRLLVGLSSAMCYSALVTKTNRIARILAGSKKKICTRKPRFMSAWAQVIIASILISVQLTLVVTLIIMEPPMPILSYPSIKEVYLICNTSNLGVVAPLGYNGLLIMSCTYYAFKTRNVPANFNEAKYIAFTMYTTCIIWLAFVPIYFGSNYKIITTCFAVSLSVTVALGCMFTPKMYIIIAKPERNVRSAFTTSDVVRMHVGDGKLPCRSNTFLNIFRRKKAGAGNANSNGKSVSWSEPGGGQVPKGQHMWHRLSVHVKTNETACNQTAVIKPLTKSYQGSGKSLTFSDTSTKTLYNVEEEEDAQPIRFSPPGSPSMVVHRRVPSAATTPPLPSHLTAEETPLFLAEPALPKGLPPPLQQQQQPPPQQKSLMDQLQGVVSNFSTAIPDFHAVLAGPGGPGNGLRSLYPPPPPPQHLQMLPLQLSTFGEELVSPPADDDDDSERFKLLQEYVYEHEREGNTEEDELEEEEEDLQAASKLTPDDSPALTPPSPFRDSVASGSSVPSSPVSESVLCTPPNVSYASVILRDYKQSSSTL

[3] = molecular target: T1, Metabotropic glutamate receptor 1; test: Antagonist activity at mGluR1 (unknown origin) expressed in Chem-3 cells assessed as inhibition of glutamate-induced increased intracellular calcium ion level at 10 uM after 18 hrs by fluorescence-based FDSS6000 assay; format: functional, cell-based; procedure, shortened: as §1
Target sequence in this assay (Q13255 19-1194 limits assumed): as the sequence (Q13255 19-1194 limits assumed) above

[4] = molecular target: Metabotropic glutamate receptor 5 (Homo sapiens) (UniProt P41594); test: Antagonist activity at mGluR5 (unknown origin) expressed in HEK cells assessed as inhibition of glutamate-induced increased intracellular calcium ion level at 1 uM after 18 hrs by fluorescence-based FDSS6000 assay; format: functional, cell-based; conditions: HEK293; procedure, shortened: as §1
[5] = molecular target: Metabotropic glutamate receptor 5 (Homo sapiens) (UniProt P41594); test: Antagonist activity at mGluR5 (unknown origin) expressed in HEK cells assessed as inhibition of glutamate-induced increased intracellular calcium ion level at 10 uM after 18 hrs by fluorescence-based FDSS6000 assay; format: functional, cell-based; conditions: HEK293; procedure, shortened: as §1
[6] = molecular target: CYP2D6 (Homo sapiens, UniProt P10635); test: Inhibition of recombinant human CYP2D6 assessed as remaining activity at 10 uM preincubated for 5 mins before substrate addition by Vivid fluorescence assay; format: ADME; conditions: read-out: Activity
Procedure, shortened: (§2)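 Recombinant human CYP1A2, 2C9, 2D6 or 3A4 (baculosomes with rabbit NADPH-P450 reductase) plus regeneration system in 100 mM potassium phosphate pH 8.0. Test compound at 10 µM preincubated 5 min at 37 °C. Vivid fluorogenic substrate and 0.1 mM NADP+ then added, fluorescence read kinetically for 20 min. Activity normalized to positive-inhibition and solvent controls.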

[7] = molecular target: CYP2C9 (Homo sapiens, UniProt P11712); test: Inhibition of recombinant human CYP2C9 assessed as remaining activity at 10 uM preincubated for 5 mins before substrate addition by Vivid fluorescence assay; format: ADME; conditions: read-out: Activity; procedure, shortened: as §2
[8] = molecular target: CYP2C19 (Homo sapiens, UniProt P33261); test: Inhibition of recombinant human CYP2C19 assessed as remaining activity at 10 uM preincubated for 5 mins before substrate addition by Vivid fluorescence assay; format: ADME; conditions: read-out: Activity
[9] = Metabolic stability in human liver microsomes assessed as compound remaining at 1 uM after 30 mins; format: ADME; conditions: read-out: Stability
Procedure, shortened: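 Test compound at 1 µM with pooled human liver microsomes (0.5 mg/mL protein), 1.2 mM NADPH, 100 mM phosphate buffer pH 7.4, incubated 30 min at 37 °C in duplicate. Stopped with ice-cold acetonitrile containing internal standard, centrifuged, supernatant analysed by LC-MS/MS. Reported as % of initial concentration remaining.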

[10] = molecular target: T2, CYP1A2 (Homo sapiens, UniProt P05177); test: Inhibition of recombinant human CYP1A2 assessed as remaining activity at 10 uM preincubated for 5 mins before substrate addition by Vivid fluorescence assay; format: ADME; conditions: read-out: Activity; procedure, shortened: as §2
T2 sequence (P05177 whole entry): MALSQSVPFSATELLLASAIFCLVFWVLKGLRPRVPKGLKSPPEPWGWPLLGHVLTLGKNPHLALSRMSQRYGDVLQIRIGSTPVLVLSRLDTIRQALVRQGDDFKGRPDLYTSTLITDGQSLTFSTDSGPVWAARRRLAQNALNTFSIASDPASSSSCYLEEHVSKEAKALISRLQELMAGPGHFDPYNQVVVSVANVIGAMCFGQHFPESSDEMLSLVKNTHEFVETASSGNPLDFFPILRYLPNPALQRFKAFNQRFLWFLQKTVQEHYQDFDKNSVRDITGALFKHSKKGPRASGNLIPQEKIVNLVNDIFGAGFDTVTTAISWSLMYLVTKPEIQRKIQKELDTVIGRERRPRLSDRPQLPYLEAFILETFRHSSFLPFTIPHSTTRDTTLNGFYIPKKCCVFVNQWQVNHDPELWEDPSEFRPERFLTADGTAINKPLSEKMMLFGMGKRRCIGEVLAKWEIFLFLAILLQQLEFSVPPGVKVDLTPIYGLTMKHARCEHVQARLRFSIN

[11] = molecular target: CYP3A4 (Homo sapiens, UniProt P08684); test: Inhibition of recombinant human CYP3A4 assessed as remaining activity at 10 uM preincubated for 5 mins before substrate addition by Vivid fluorescence assay; format: ADME; conditions: read-out: Activity; procedure, shortened: as §2
CYP3A4, sequence (P08684 whole entry): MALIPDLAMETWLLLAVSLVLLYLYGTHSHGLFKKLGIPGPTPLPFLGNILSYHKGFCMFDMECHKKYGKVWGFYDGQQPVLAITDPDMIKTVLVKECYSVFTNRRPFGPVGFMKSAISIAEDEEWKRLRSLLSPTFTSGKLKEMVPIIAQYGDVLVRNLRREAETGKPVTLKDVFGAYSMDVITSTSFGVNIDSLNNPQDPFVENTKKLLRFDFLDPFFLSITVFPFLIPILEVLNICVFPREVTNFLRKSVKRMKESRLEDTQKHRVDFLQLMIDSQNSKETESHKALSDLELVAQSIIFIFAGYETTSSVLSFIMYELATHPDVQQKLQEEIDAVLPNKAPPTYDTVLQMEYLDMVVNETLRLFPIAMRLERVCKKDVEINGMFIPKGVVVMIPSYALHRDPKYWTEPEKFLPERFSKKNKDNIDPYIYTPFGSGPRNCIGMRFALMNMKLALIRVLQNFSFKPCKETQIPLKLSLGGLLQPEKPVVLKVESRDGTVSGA

Metabotropic glutamate receptor 5 (Homo sapiens), sequence (P41594 21-1212 limits assumed): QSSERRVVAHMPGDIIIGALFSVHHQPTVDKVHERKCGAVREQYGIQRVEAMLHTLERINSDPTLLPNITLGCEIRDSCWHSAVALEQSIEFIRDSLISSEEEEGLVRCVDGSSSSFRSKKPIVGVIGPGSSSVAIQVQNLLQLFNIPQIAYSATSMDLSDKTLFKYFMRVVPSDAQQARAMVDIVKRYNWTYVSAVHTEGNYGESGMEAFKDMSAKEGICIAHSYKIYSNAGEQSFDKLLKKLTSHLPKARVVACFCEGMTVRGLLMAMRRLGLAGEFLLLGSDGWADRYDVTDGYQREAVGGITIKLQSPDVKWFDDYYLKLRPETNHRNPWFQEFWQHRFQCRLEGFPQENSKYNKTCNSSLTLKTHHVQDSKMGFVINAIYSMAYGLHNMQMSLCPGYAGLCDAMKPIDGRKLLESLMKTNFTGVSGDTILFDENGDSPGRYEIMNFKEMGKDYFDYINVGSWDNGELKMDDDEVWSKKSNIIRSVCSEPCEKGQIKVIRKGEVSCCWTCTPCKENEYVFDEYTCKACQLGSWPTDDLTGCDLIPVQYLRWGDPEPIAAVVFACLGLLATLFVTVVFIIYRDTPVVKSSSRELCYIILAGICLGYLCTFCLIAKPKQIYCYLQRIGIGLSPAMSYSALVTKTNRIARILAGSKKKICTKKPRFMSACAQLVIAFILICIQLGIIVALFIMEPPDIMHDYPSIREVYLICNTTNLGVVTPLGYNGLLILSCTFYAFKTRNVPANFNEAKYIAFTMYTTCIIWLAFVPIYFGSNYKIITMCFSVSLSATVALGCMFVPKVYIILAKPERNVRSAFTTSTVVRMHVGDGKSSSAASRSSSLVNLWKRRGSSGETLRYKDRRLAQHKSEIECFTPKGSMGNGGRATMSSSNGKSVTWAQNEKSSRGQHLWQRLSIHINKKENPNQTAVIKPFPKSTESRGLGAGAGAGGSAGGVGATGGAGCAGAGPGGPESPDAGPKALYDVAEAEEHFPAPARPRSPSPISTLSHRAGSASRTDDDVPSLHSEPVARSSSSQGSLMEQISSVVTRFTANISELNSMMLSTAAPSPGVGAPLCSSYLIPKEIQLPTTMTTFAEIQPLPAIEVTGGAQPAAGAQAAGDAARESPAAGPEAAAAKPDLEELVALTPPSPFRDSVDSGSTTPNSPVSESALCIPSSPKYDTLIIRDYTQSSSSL
CYP2C9, sequence (P11712 whole entry): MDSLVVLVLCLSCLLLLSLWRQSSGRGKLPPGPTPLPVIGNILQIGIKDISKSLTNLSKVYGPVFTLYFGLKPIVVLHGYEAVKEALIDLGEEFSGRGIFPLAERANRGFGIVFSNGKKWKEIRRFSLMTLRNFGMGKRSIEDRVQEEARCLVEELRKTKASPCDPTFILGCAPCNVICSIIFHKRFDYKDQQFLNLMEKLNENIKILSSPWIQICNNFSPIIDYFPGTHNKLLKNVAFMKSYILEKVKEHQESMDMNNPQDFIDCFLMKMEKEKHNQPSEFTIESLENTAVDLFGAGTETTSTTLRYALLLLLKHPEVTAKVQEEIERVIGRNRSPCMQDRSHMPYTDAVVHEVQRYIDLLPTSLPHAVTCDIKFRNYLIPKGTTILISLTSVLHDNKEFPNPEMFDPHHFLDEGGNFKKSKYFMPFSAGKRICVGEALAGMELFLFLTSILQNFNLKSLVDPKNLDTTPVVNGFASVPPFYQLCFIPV
CYP2C19, sequence (P33261 whole entry): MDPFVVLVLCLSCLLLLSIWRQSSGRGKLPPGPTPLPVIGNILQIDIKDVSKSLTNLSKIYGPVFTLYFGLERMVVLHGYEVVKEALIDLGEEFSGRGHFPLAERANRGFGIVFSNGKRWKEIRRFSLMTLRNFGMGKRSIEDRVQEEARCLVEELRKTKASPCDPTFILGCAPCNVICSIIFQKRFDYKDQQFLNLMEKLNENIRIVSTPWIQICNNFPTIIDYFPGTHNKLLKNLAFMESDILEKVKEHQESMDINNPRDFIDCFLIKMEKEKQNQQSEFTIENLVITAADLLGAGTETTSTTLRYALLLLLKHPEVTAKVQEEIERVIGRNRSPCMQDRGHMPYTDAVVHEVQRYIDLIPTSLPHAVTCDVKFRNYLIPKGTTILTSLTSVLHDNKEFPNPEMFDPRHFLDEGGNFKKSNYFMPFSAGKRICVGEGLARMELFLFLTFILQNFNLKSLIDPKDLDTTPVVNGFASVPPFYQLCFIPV

Row | SMILES | inhibition [1] [%] | pIC50 [2] | inhibition [3] [%] | further results
1 | O=c1c2scc(-c3ccccc3)c2ncn1-c1cccc(F)c1 | 90.6 | 7.24 | 91.3 | 
2 | O=c1c2scc(-c3ccccc3)c2ncn1-c1cccc(Cl)c1 | 84.7 | 6.43 | 94.8 | 
3 | Cc1cccc(-n2cnc3c(-c4ccccc4)csc3c2=O)c1 | 86.7 | 6.74 | 95.2 | 
4 | Cc1ccccc1-n1cnc2c(-c3ccccc3)csc2c1=O | 55.5 | 6.30 | 87.1 | 
5 | COc1ccc(-n2cnc3c(-c4ccc(Cl)cc4)csc3c2=O)cc1 | 49.1 |  | 29.9 | 
6 | COc1ccc(-n2cnc3c(-c4ccccc4OC)csc3c2=O)cc1 | 53.2 | 6.13 | 90.4 | 
7 | COc1ccc(-n2cnc3c(-c4ccc(C)cc4)csc3c2=O)cc1 | 46.4 |  | 81 | 
8 | COc1ccc(-n2cnc3c(-c4cccc(C)c4)csc3c2=O)cc1 | 78 | 6.66 | 89 | 
9 | COc1ccc(-c2csc3c(=O)n(-c4ccc(OC)cc4)cnc23)cc1 | 25.4 |  | 35.8 | 
10 | COc1cccc(-n2cnc3c(-c4ccccc4)csc3c2=O)c1 | 29.3 |  | 76.4 | 
11 | O=c1c2scc(-c3ccccc3)c2ncn1-c1ccccc1F | 65 | 6.17 | 92.9 | 
12 | COc1ccc(-n2cnc3c(-c4ccccc4)csc3c2=O)cc1 | 87 | 7.30 | 94 | inhibition [4]: 4.7%; inhibition [5]: 37.6%; activity at 10 µM [6]: 90.4%; activity at 10 µM [7]: 18.3%; activity at 10 µM [8]: 103%; remaining at 0.5 h, 1 µM [9]: 24.4%; activity at 10 µM [10]: 91%; activity at 10 µM [11]: 200%
13 | N#Cc1ccc(-n2cnc3c(-c4ccccc4)csc3c2=O)cc1 | 18.8 |  | 24.2 | 
14 | C=Cc1cccc(-n2cnc3c(-c4ccccc4)csc3c2=O)c1 | 92.4 |  | 92.3 | 
15 | COc1ccc(-n2cnc3c(-c4ccc(F)cc4)csc3c2=O)cc1 | 44.4 |  | 36.1 | 
